Measurements: ChEMBL document CHEMBL4513216, “Probing the Open Global Health Chemical Diversity Library for Multistage-Active Starting Points for Next-Generation Antimalarials” (ACS Infect Dis, 2020)

Experiment: Toxicity liver stage against HepG2, at 10uM
Assay type: cell-based
Design: test concentration 10 uM, cell line HepG2-A16-CD81EGFP
Conditions: human, HepG2-A16-CD81EGFP cells; read-out: INHIBITION
In short: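 Uninfected HepG2-A16-CD81EGFP cells, 3 × 10^3 per well, 1536-well, plated on prespotted compound at 10 μM final, parasite-free screening media added to match infected plates; puromycin 10 μM positive, DMSO 0.5% negative; run in parallel with 48 h PbLuc assay at 37 °C, 5% CO2; viability by CellTiter-Glo luminescence, normalized to controls.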

| SMILES | cytotoxicity at 10 µM [%] |
| --- | --- |
| Cc1cc(C)nc(N2CCCC2c2cccnc2)n1 (centres undefined) | 0.997 |
| Cc1ccc(S(=O)(=O)n2ccn(C(=O)COc3ccccc3)c2=O)cc1 | 5.34 |
| CCCc1nc2c(c(C)c(C)n2CCN(C)C)c(N)c1CC | 12.9 |
| O=C(Nc1ccc2c(c1)OCO2)c1ccc(N2CCCC2)nn1 | 54.7 |
| CCCS(=O)(=O)N1CCc2nc(N3CCOCC3)nc(N(C)C)c2C1 | 15.5 |
| O=C(COC1CCCC1)N1CC[C@H]2OCC[C@@]2(COCC2CC2)C1 | 1.52 |
| COc1cc(C2SCC(=O)Nc3ccsc32)cc(OC)c1O (centres undefined) | 54.7 |
| Cc1cccc(CNC(=O)c2cccnc2N)c1 | 11 |
| CCCn1c(N2CCCC2)nc2c(C)nn(C)c2c1=O | 2.33 |
| CCCc1nc(NCCc2ccccc2)c2c(n1)c(C)nn2CC | 20 |
| CNC(=O)c1nn(C)cc1NC(=O)C(C)n1ncc(Cl)c1C (centres undefined) | 8.77 |
| CCOc1ccc(CN2CCC(c3ccn[nH]3)C2)cc1CO (centres undefined) | 0.845 |
| CCN(Cc1ccncc1)CC1(O)CCN(C(=O)c2cccc(C)n2)C1 (centres undefined) | -4.08 |
| COc1cc(CN2CCC3(CC(Nc4ccncn4)C3)C2)cc(OC)c1 (centres undefined) | -9.27 |
| Cc1cccc(C2CCCN(C(=O)c3ccncc3)C2)n1 (centres undefined) | 2.97 |
| COCC(=O)N1CCCC1c1csc(Nc2cnccn2)n1 (centres undefined) | -8.11 |
| Cc1cnc(CC2COCCN(Cc3nccn3C)C2)cn1 (centres undefined) | -2.25 |
| O=C(C1CCCCC1)N1CCC(c2n[nH]c3nccnc23)CC1 | 4.05 |
| Cc1noc(C)c1C(=O)N1CCC2(CC(N(C)c3ccncn3)C2)C1 (centres undefined) | -5.94 |
| Cc1ncncc1C(=O)N1CCCC(Cc2nccs2)C1 (centres undefined) | -9.13 |
| Cc1noc(C)c1-c1cncc(C2CCCN2Cc2ccncc2)n1 (centres undefined) | -7.98 |
| Cc1noc(C)c1-c1cnc(CC2CCN(C(=O)c3cc[nH]n3)C2)cn1 (centres undefined) | 3.6 |
| c1cncc(C2=NOC3(CCN(Cc4c[nH]c5ccccc45)CC3)C2)c1 | 9.49 |
| COc1ccccc1-c1cc(C(=O)N2CCCC2)c2cnn(C)c2n1 | 9.4 |
| CC(C)C(C)NC(=O)Nc1cccn(C)c1=O (centres undefined) | -7.48 |
| Cc1nccn1-c1ccc(CNS(=O)(=O)N2CCCCC2C)cn1 (centres undefined) | -11 |
| O=C(NCC(O)c1ccc(Cl)s1)c1ccoc1 (centres undefined) | -3.36 |

| SMILES | cytotoxicity at 10 µM [%] |
| --- | --- |
| Cc1cc(CNc2cc(-c3ccoc3C)nn2CCO)c(C)o1 | -0.598 |
| CC(C)(C)CN(CCO)C(=O)Nc1cccc(N2CCNC2=O)c1 | -17.2 |
| COC(=O)CN(C(=O)c1ccoc1)c1cccc(F)c1 | 5.42 |
| CS(=O)(=O)NC(=O)c1cnc2c(cnn2C2CCCC2)c1 | 8.18 |
| O=C(CN1CCN(c2ccccc2F)CC1)Nc1ccc(Cl)cn1 | 4.04 |
| Cn1ccnc1COc1ccc(NC(=O)CCC2CCCO2)cc1 (centres undefined) | 4.34 |
| O=C(NCc1cccnc1-n1cncn1)c1cncc(Br)c1 | 10 |
| CCN(CC)C(=O)CNC(=O)N1CCC(c2ccccc2)C1 (centres undefined) | 2.03 |
| Cc1nc(CCNC(=O)C2CC(=O)N(C(C)C)C2)cs1 (centres undefined) | 14.9 |
| CCc1cc(CNCc2ccccc2N(C)C2CCN(C)CC2)on1 | -11.7 |
| CCN(CCNCc1ccc(C#N)cc1)C1CC1 | -6.54 |
| CCC1CN(C(=O)c2cnc(-c3cnn(C)c3)s2)CCO1 (centres undefined) | 8.79 |
| O=C(Cc1ccc(S(=O)(=O)C(F)F)cc1)N1CCC1 | -17 |
| CC(C)(C)C(CCO)NC(=O)Nc1ccccc1 (centres undefined) | -3.3 |
| CS(=O)(=O)N1CCO[C@@H]2CN(C(=O)C3CCOC3)CC[C@@H]2C1 (some centres undefined) | -108 |
| O=C1NCCO[C@H]2CN(C(=O)c3cccs3)CC[C@@H]12 | -107 |
| N#Cc1ccc(C(=O)N2CC[C@H]3[C@@H]2CCC(=O)N3c2ccccc2)cc1 | 3.99 |
| CC(C)(CO)Nc1cc(-c2ccncc2)ncn1 | -0.89 |
| CC[C@H](C)Nc1nccc(-c2cnc3sc(C)c(C)n3c2=O)n1 | 11.1 |
| CCN(C)C[C@@H]1CN(C(=O)c2cc(-c3ccc(F)cc3)n[nH]2)C[C@@H]1CO | -26.4 |
| Cc1ccccc1CN1CCC(CNc2ncnc3c2CCNCC3)C1 (centres undefined) | -7.13 |
| CNC(=O)[C@@H]1C[C@@H](n2cc(-c3ccc(Cl)cc3)nn2)CN1 | -3.95 |
| COc1ccc(F)cc1CN1CCCn2nc(CNS(C)(=O)=O)cc2C1 | 2.23 |
| CCCc1cc(=O)[nH]c(-c2cccc(CN3CCCCCC3)c2)n1 | -4.09 |
| COc1cccc(OCC2CCCN(C(=O)c3cnn(C)c3)C2)c1 (centres undefined) | -21.4 |
| CCn1c(C2CCCN(C(=O)C(C)(C)OC)C2)nn(CCN(C)C)c1=O (centres undefined) | -1.94 |
| Clc1ccccc1C1(c2ccnc(C3CC3)n2)CCNCC1 | 7.89 |
